In general, IC50 refers to the point on the concentration scale where inhibition reaches its midpoint. As a reminder, the CC50 is the concentration that lowers cell viability or growth by half. By inhibition is commonly meant the change of the read-out against control, counted positive when it falls.

Data set [1] in a line: Inhibition of DENV NS5-MTase domain using GpppA2'OMe-RNA74 as a substrate incubated for 30 mins by filter binding assay. More on the design: species or system dengue virus type 2. The conditions noted are these: read-out: IC50. Put shortly: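 MTase (1 μM) incubated with increasing inhibitor in 40 mM Tris-HCl pH 7.5, 5 mM DTT, 10 μM AdoMet ([3H]-labelled), 0.5 μM GpppA2′OMe-RNA74 substrate, 30 °C for 30 min; stopped in ice-cold 100 μM AdoHcy; DEAE filter binding, scintillation counting.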

A short description of data set [2]: Cytotoxicity against human Huh-7 cells infected with SARS-COV-2 assessed as reduction in cell viability by celltiter-glo luminescent cell viability assay. To be noted: Huh-7 cells infected with SARS-COV-2. The class given is cell-based. In outline:
(§1)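 Compound-exposed cells assessed by CellTiter-Glo luminescence versus DMSO control; CC50 from dose-response.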

A short description of data set [3]: Selectivity index, ratio of CC50 for human Huh-7 cells to IC50 for Zika virus H/PF/2013 infected in pre-seeded Huh-7 cells assessed as inhibition of viral replication incubated for 72 hrs by immunodetection based direct yield reduction assay. The class given is toxicity, cell-based. The conditions noted are these: read-out: Selectivity Index. In outline:
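Direct yield reduction in Huh7 cells (7000/well), infected with 50 TCID₅₀ of DENV or ZIKV, or 25 TCID₅₀ of WNV. Adsorption 1 h at 37 °C, then virus removed and serial compound dilutions added. Incubated 72 h (DENV, ZIKV) or 48 h (WNV). Viral antigen immunodetected on the monolayer. IC₅₀ by non-linear regression, mean of three experiments. SI = CC₅₀ (Huh7, CellTiter-Glo luminescence)/IC₅₀.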

A short description of data set [4]: Cytotoxicity against African green monkey Vero E6 cells infected with SARS-COV-2 by celltiter-glo luminescent cell viability assay. The format is cell-based, Vero C1008. The conditions noted are these: chlorocebus sabaeus, Vero E6 cells infected with SARS-COV-2. Put shortly: as §1
Background: ATP-based viability assays read luminescence as a measure of living cells.

Another data set concerns SARS-CoV-2. The data set is described as follows: Antiviral activity against SARS-COV 2 infected in quadruplicate Vero E6 cells with DYRA supernatant assessed as reduction in viral replication at 0.8 uM. The conditions noted are these: Severe acute respiratory syndrome coronavirus 2, Vero C1008. The class given is functional.
The nature of data set [5]: Cytotoxicity against human Huh-7 cells assessed as reduction in cell viability by Celltiter-Glo luminescent cell viability assay. The format is cell-based. The conditions noted are these: Huh-7 cells. In outline:
as §1

Data set [6] addresses Src (Proto-oncogene tyrosine-protein kinase Src) (Homo sapiens, UniProt P12931). Nature of the data set: Inhibition of human recombinant N terminal His6 tagged full length Src assessed as residual activity at 5 uM using KVEKIGEGTYGVVYK as a substrate in the presence of NP-40 incubated for 10 mins by scintillation counting analysis relative to control. The conditions noted are these: probe KVEKIGEGTYGVVYK, read-out: Activity. Put shortly: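 Compounds at fixed 5 μM; 10–50 ng kinase, substrate and NP-40/BSA per supplementary table, 10 μL at 30 °C for 10 min in low-binding tubes. Reactions spotted on filter, dried, scintillation counted. Mean ± SD of two independent experiments.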

The nature of data set [7]: Selectivity index, ratio of CC50 for human Huh-7 cells to IC50 for Zika virus H/PF/2013 infected in pre-seeded Huh-7 cells assessed as inhibition of viral replication incubated for 72 hrs by immunodetection based secondary yield reduction assay. The class given is toxicity, cell-based. To be noted: read-out: Selectivity Index.
The test system of the next data set is Huh-7. Nature of the data set: Effect on formation of DENV replication complex in human Huh-7 cells assessed as reduction in expression of NS5 at 50 uM measured after 8 to 24 hrs by DAPI staining based confocal microscopy analysis. The class given is functional, cell-based. The conditions noted are these: time 8-24 hrs. Put shortly: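 Huh-7 cells (1 × 10⁴) on coverslips infected with DENV-2 (MOI 0.05), treated (100 or 50 μM as listed), fixed in 4% paraformaldehyde at 8, 12, 16, 24 h; anti-NS3/anti-NS5 with Alexa 488/568 secondaries, DAPI; confocal, 5 random fields at 40×; % positive cells; 2-way ANOVA with Dunnett.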

Data set [8] can be described thus: Inhibition of full length Dengue virus 2 NS5 RNA dependent RNA polymerase incubated for 10 mins by picogreen staining based fluorescent analysis (Rvb= 0.32+/-0.05 uM). The arrangement: species or system dengue virus type 2.
Data set [9] in a line: Selectivity index, ratio of CC50 for human Caco-2 cells infected with SARS-COV-2 to IC50 of SARS-COV 2 infected in human Caco-2 cells. The conditions noted are these: read-out: Selectivity Index. The class given is toxicity, cell-based.
In data set [10] the test system is Influenza A virus. Nature of the data set: Antiviral activity against Influenza A Puerto Rico/8/34/H1N1 infected in human A549 cells assessed as reduction in viral protein expression at 20 uM treated for 1 hr during viral adsorption followed by staining with anti-Flu antibody observed at 24 hrs post infection by In-cell western assay. The class given is functional, organism-based. To be noted: A/Puerto Rico/8/1934(H1N1).

For a further data set, the system named is West Nile virus. The data set is described as follows: Antiviral activity against West Nile virus lineage 1 (Italy/2009) infected in pre-seeded Huh-7 cells assessed as inhibition of viral replication incubated for 48 hrs by immunodetection based plaque reduction assay. The class given is functional, organism-based. To be noted: Huh-7, 48 h. For orientation: Plaque reduction counts the foci of infection that form in a cell layer.

In data set [11] the test system is Influenza A virus. Nature of the data set: Antiviral activity against Influenza A virus (A/California/04/2009(H1N1)) infected in human A549 cells assessed as reduction in viral protein expression at 20 uM treated for 2 to 6 hrs post infection and measured following infection of MDCK cells with supernatant for 24 hrs by time-of-addition assay. The format is functional, organism-based. To be noted: time 2-6 hrs.

For data set [12], the system named is Influenza A virus. The data set is described as follows: Antiviral activity against Influenza A Puerto Rico/8/34/H1N1 infected in human A549 cells assessed as inhibition of hemagglutinin expression at 20 uM treated post viral infection for 24 hrs followed by infection of fresh cell monolayer of A549 cells with supernatant for 24 hrs by In-cell western assay. The class given is functional. To be noted: A/Puerto Rico/8/1934(H1N1). In outline:
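A549 cells infected with PR8 H1N1 and given 20 μM compound: 2 h before infection (PRE), 1 h during adsorption (DUR), or 24 h after adsorption (POST); supernatants used to infect fresh monolayers for 24 h; anti-HA in-cell western; RFU as % of untreated infected; 3 replicates from two experiments.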

A short description of data set [13]: Selectivity index, ratio of CC50 for human Huh-7 cells to IC50 for Dengue virus serotype 2 New Guinea C infected in pre-seeded Huh-7 cells assessed as inhibition of viral replication incubated for 72 hrs by immunodetection based plaque reduction assay. The format is toxicity, cell-based. The conditions noted are these: read-out: Selectivity Index.
The nature of data set [14]: Selectivity index, ratio of CC50 for African green monkey Vero E6 cells infected with SARS-COV-2 to IC50 for SARS-COV 2 infected in monkey Vero E6 cells. The class given is toxicity, cell-based, Vero C1008. To be noted: read-out: Selectivity Index.
The subject of data set [15] is Influenza A virus. The data set is described as follows: Antiviral activity against Influenza A/California/04/2009H1N1 infected in human A549 cells assessed as reduction in viral protein expression at 20 uM treated for 24 hr post viral adsorption followed by staining with anti-Flu antibody observed at 24 hrs post infection by In-cell western assay. The format is functional, organism-based.

Data set [16] has as its system Influenza A virus. The data set is described as follows: Antiviral activity against Influenza A Puerto Rico/8/34/H1N1 infected in human A549 cells assessed as inhibition of hemagglutinin expression at 20 uM treated immediately after infection for 2 to 6 hrs followed by maintaining cells in fresh medium without compound for 24 hrs followed by infecting monolayer MDCK cells with supernatant for 24 hrs by time-of-addition assay. The format is functional, organism-based. To be noted: A/Puerto Rico/8/1934(H1N1), time 2-6 hrs. Put shortly:
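A549 cells infected with PR8 H1N1 received 20 μM compound immediately after adsorption for 2, 4 or 6 h, then fresh medium to 24 h; supernatants infected fresh MDCK for 24 h; anti-HA in-cell western; RFU % vs untreated infected; 4 replicates from two experiments.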

SMILES strings stand for the structures. Calls of active or inactive are those of the source. No cut-off for these calls is given here.

Src (Proto-oncogene tyrosine-protein kinase Src), sequence (P12931 2-536 limits assumed): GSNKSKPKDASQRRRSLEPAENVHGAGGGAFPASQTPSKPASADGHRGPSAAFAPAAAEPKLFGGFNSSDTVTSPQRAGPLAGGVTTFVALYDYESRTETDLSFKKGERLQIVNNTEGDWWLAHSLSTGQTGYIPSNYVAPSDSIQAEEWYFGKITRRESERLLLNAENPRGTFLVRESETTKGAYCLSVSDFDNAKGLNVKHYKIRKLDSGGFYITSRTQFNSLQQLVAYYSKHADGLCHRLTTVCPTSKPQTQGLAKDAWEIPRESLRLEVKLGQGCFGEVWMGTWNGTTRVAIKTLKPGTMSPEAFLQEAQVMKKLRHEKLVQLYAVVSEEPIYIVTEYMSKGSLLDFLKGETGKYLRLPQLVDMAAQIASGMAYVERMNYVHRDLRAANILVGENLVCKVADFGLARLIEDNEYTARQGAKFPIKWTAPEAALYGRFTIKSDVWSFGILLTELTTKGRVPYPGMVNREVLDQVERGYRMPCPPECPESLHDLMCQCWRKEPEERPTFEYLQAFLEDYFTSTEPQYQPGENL

Take `FC(F)(F)c1cccc(Nc2nc(NCCOc3ccccc3)nc3[nH]cnc23)c1`: the IC50 was 112 µM in data set [1], 43.7 µM in data set [8] and 3.9 µM in the data set on West Nile virus. Besides, the 50% cytotoxic concentration (CC50) in data set [2], in [4] and in data set [5] was 200 µM throughout. The selectivity ratio at 72 h in [3] was determined as 250; in data set [7], 182; in [13], 222. Also, in the data set with SARS-CoV-2, the inhibition at 0.8 µM turned out to be 83.5%. In addition, the activity at 10 min, 5 µM in data set [6] worked out at 47%. The Activity entry with Huh-7, with Influenza A virus [10], with Influenza A virus [11], in the data set with Influenza A virus [15] and with Influenza A virus [16] was “Active” throughout. The selectivity ratio amounted to 14 in [9] and 4 in data set [14]. The inhibition at 20 µM in the data set with Influenza A virus [12] amounted to 50%.

Values taken from ChEMBL document CHEMBL4842338, “System-oriented optimization of multi-target 2,6-diaminopurine derivatives: Easily accessible broad-spectrum antivirals active against flaviviruses, influenza virus and SARS-CoV-2” (Eur J Med Chem, 2021).
